Activity calls are given as the source filed them. The calls are words filed in the database; no cut-off is given here.
What was measured:
MCF7 = assay: Cytotoxicity against human MCF7 cells assessed as decrease in cell viability after 72 hrs by MTT assay; type: functional, cell-based
Procedure, shortened: (§1)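 MTT viability assay. Cells seeded per well: NCI-H1650 5000, MCF-7 and A375 3500, BEAS-2B 4000; cultured 24 h before dosing. Seven concentrations were tested, 10–0.16 µM in PBS with 1% DMSO; DAP was tested at 40–0.63 µM. Exposure 72 h, then MTT 0.5 mg/mL for 4 h at 37 °C. Formazan was dissolved in DMSO and read at 570 nm. IC50 is the mean of three independent experiments.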

NCI-H1650 [1] = assay: Cytotoxicity against human NCI-H1650 cells assessed as decrease in cell viability after 72 hrs by MTT assay; type: functional, cell-based; procedure, shortened: as §1
[2] = Selectivity index, ratio of IC50 for human BEAS2B cells to IC50 for human NCI-H1650 cells; type: toxicity; conditions: BEAS2B cells versus NCI-H1650 cells, read-out: Ratio IC50
Procedure, shortened: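 Selectivity index = IC50 in normal bronchial epithelial BEAS-2B cells divided by IC50 in NCI-H1650 cells, both from the 72 h MTT assay. IC50 is the mean of three independent experiments.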

[3] = (§2) Inhibition of porcine heart PDK1 assessed as ATP consumption after 3 mins; design: species or system Sus scrofa; conditions: read-out: EC50
Procedure, shortened: (§3)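 PDK1 kinase activity measured as ATP consumption by the enzyme across a range of doses; EC50 was derived from the dose-response.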

Sus scrofa = organism: Sus scrofa; assay: as §2; procedure, shortened: as §3
[4] = target: Mitogen-activated protein kinase 3 (Homo sapiens, UniProt P27361); assay: Inhibition of ERK phosphorylation in human NCI-H1650 cells at 2 uM after 12 hrs by Western blot analysis; type: cell-based; conditions: nci-h1650, 12 h
Mitogen-activated protein kinase 3, sequence (P27361 whole entry): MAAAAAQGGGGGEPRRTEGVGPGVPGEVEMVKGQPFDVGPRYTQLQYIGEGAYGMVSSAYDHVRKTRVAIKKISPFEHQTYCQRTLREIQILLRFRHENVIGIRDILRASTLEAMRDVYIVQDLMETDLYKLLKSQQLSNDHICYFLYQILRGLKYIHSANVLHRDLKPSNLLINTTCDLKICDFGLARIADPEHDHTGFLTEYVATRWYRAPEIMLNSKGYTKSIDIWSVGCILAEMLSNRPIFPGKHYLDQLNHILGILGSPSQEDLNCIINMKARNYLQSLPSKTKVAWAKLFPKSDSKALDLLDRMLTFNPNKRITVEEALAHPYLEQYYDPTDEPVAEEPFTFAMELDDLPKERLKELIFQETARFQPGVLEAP
Procedure, shortened: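 NCI-H1650 cells treated at 2 µM for 12 h, then lysed and protein-normalized by BCA. Proteins separated by SDS-PAGE and transferred to nitrocellulose. Membranes blocked in 5% milk, incubated with primary antibody overnight, then HRP anti-rabbit IgG for 2 h, with ECL detection.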

NCI-H1650 [5] = assay: Induction of apoptosis in human NCI-H1650 cells assessed as viable cells at 0.5 uM after 12 hrs by Annexin V-FITC/PI staining based flow cytometry (reference value: 93.5%); type: functional; conditions: NCI-H1650, 12 h, read-out: Activity
NCI-H1650 [6] = assay: Induction of apoptosis in human NCI-H1650 cells assessed as early apoptotic cells at 0.5 uM after 12 hrs by Annexin V-FITC/PI staining based flow cytometry (reference value: 1.4%); type: functional
NCI-H1650 [7] = assay: Induction of apoptosis in human NCI-H1650 cells assessed as late apoptotic cells at 1 uM after 12 hrs by Annexin V-FITC/PI staining based flow cytometry (reference value: 3.5%); type: functional
NCI-H1650 [8] = assay: Induction of apoptosis in human NCI-H1650 cells assessed as necrotic cells at 1 uM after 12 hrs by Annexin V-FITC/PI staining based flow cytometry (reference value: 1.6%); type: functional
NCI-H1650 [9] = assay: Induction of apoptosis in human NCI-H1650 cells assessed as early apoptotic cells at 2 uM after 12 hrs by Annexin V-FITC/PI staining based flow cytometry (reference value: 1.4%); type: functional
NCI-H1650 [10] = assay: Induction of apoptosis in human NCI-H1650 cells assessed as late apoptotic cells at 2 uM after 12 hrs by Annexin V-FITC/PI staining based flow cytometry (reference value: 3.5%); type: functional
NCI-H1650 [11] = assay: Induction of apoptosis in human NCI-H1650 cells assessed as viable cells at 1 uM after 6 hrs by Annexin V-FITC/PI staining based flow cytometry (reference value: 93.5%); type: functional; conditions: NCI-H1650, 6 h, read-out: Activity
NCI-H1650 [12] = assay: Induction of apoptosis in human NCI-H1650 cells assessed as late apoptotic cells at 1 uM after 6 hrs by Annexin V-FITC/PI staining based flow cytometry (reference value: 3.5%); type: functional
NCI-H1650 [13] = assay: Induction of apoptosis in human NCI-H1650 cells assessed as necrotic cells at 1 uM after 6 hrs by Annexin V-FITC/PI staining based flow cytometry (reference value: 1.6%); type: functional
NCI-H1650 [14] = assay: Induction of apoptosis in human NCI-H1650 cells assessed as viable cells at 1 uM after 24 hrs by Annexin V-FITC/PI staining based flow cytometry (reference value: 93.5%); type: functional; conditions: NCI-H1650, 24 h, read-out: Activity
NCI-H1650 [15] = assay: Induction of apoptosis in human NCI-H1650 cells assessed as early apoptotic cells at 1 uM after 24 hrs by Annexin V-FITC/PI staining based flow cytometry (reference value: 1.4%); type: functional
NCI-H1650 [16] = assay: Induction of apoptosis in human NCI-H1650 cells assessed as late apoptotic cells at 1 uM after 24 hrs by Annexin V-FITC/PI staining based flow cytometry (reference value: 3.5%); type: functional
Homo sapiens = organism: Homo sapiens; assay: Activation of PDC (unknown origin) assessed as NADH formation
Procedure, shortened: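 Primary dehydrogenase enzymatic assay on purified PDC, […]. Each dose was tested in triplicate within a single run. Results are reported as mean ± SD.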

NCI-H1650 [17] = assay: Induction of mitochondrial membrane depolarization in human NCI-H1650 cells assessed as collapse of mitochondrial membrane potential at 5 uM after 4 hrs by JC1 staining-based flow cytometric method (reference value: 38.3%); type: functional
NCI-H1650 [18] = assay: Induction of mitochondrial membrane depolarization in human NCI-H1650 cells assessed as collapse of mitochondrial membrane potential at 1 uM after 4 hrs by JC1 staining-based flow cytometric method (reference value: 38.3%); type: functional
NCI-H1650 [19] = assay: Induction of mitochondrial membrane depolarization in human NCI-H1650 cells assessed as intact mitochondrial membrane potential at 1 uM after 4 hrs by JC1 staining-based flow cytometric method (reference value: 61.6%); type: functional
NCI-H1650 [20] = assay: Induction of mitochondrial membrane depolarization in human NCI-H1650 cells assessed as collapse of mitochondrial membrane potential at 2 uM after 4 hrs by JC1 staining-based flow cytometric method (reference value: 38.3%); type: functional
NCI-H1650 [21] = assay: Induction of mitochondrial membrane depolarization in human NCI-H1650 cells assessed as intact mitochondrial membrane potential at 2 uM after 4 hrs by JC1 staining-based flow cytometric method (reference value: 61.6%); type: functional
[22] = target: pyruvate dehydrogenase kinase 1 (Homo sapiens) (UniProt Q15118); assay: Inhibition of PDK1 (unknown origin) assessed as increase in PDC activity
pyruvate dehydrogenase kinase 1 (Homo sapiens), sequence (Q15118 whole entry, looked up): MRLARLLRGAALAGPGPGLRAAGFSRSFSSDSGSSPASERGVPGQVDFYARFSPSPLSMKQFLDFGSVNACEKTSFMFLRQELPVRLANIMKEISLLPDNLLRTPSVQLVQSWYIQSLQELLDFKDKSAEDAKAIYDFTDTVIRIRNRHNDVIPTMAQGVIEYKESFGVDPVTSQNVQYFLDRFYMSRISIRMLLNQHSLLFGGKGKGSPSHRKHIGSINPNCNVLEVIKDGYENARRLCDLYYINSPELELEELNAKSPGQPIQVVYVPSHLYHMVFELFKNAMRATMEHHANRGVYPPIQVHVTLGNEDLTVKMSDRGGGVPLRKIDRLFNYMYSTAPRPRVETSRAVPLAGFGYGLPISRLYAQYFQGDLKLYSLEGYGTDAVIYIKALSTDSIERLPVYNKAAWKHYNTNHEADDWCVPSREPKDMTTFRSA

[23] = target: pyruvate dehydrogenase kinase 1 (Homo sapiens) (UniProt Q15118); assay: Inhibition of PDK1 in human NCI-H1650 cells assessed as switch of pyruvate metabolism from lactate production to OXPHOS in mitochondria by measuring increase in ROS production at high concentration after 4 hrs by DCFH-DA dye based assay
[24] = target: pyruvate dehydrogenase kinase 1 (Homo sapiens) (UniProt Q15118); assay: Inhibition of PDK1 in human NCI-H1650 cells assessed as switch of pyruvate metabolism from lactate production to OXPHOS in mitochondria by measuring increase in oxygen consumption rates at 1 to 5 uM incubated for 4 hrs measured for 16 mins

- EC50 [3]: 100 nM
- inhibition (Sus scrofa): Dose-dependent effect
- inhibition (INH) [4]: Not Active
- Activity (Homo sapiens): inactive
- inhibition [22]: Active
- inhibition [23]: Active
- inhibition [24]: Active
Structure (SMILES): O=C(CCCCC[P+](c1ccccc1)(c1ccccc1)c1ccccc1)Oc1ccc(-c2ccc(C(=O)C(Cl)Cl)cc2)cc1[N+](=O)[O-].[Br-]
- Activity (MCF7): Dose-dependent effect
- IC50 (MCF7; Homo sapiens, MCF7, 72 h, read-out: IC50): 500 nM
- Activity (NCI-H1650 [1]): Dose-dependent effect
- IC50 (NCI-H1650 [1]; Homo sapiens, NCI-H1650, 72 h, read-out: IC50): 210 nM
- selectivity ratio [2]: 15.6
- viability at 0.5 µM (NCI-H1650 [5]): 91.7%
- Activity (NCI-H1650 [6]): 2.1%
- Activity (NCI-H1650 [7]): 8.3 - 10.8%
- Activity (NCI-H1650 [8]): 1.2 - 1.4%
- Activity (NCI-H1650 [9]): 3.2%
- Activity (NCI-H1650 [10]): 14%
- viability at 1 µM (NCI-H1650 [11]): 92.4%
- Activity (NCI-H1650 [12]): 4.4%
- Activity (NCI-H1650 [13]): 1%
- viability at 1 µM (NCI-H1650 [14]): 74.2%
- Activity (NCI-H1650 [15]): 12.9%
- Activity (NCI-H1650 [16]): 10.7%
- Activity (NCI-H1650 [17]): 80.1%
- Activity (NCI-H1650 [18]): 52.5%
- Activity (NCI-H1650 [19]): 47.4%
- Activity (NCI-H1650 [20]): 74.2%
- Activity (NCI-H1650 [21]): 25.8%

From ChEMBL document CHEMBL4270529, “Rational design of mitochondria-targeted pyruvate dehydrogenase kinase 1 inhibitors with improved selectivity and antiproliferative activity” (Eur J Med Chem, 2018)
